Assay results: ChEMBL document CHEMBL3600302, “A Ligand-Based Drug Design. Discovery of 4-Trifluoromethyl-7,8-pyranocoumarin as a Selective Inhibitor of Human Cytochrome P450 1A2” (J Med Chem, 2015); call rule not given here

Tests used:
[1] = target: T1, Cytochrome P450 1A1 (Homo sapiens, UniProt P04798); assay: Inhibition of human microsomal CYP1A1-dependent ethoxyresorufin-O-deethylase activity by spectrofluorimetric analysis in presence of NADPH regenerating solution
T1 sequence (P04798 whole entry): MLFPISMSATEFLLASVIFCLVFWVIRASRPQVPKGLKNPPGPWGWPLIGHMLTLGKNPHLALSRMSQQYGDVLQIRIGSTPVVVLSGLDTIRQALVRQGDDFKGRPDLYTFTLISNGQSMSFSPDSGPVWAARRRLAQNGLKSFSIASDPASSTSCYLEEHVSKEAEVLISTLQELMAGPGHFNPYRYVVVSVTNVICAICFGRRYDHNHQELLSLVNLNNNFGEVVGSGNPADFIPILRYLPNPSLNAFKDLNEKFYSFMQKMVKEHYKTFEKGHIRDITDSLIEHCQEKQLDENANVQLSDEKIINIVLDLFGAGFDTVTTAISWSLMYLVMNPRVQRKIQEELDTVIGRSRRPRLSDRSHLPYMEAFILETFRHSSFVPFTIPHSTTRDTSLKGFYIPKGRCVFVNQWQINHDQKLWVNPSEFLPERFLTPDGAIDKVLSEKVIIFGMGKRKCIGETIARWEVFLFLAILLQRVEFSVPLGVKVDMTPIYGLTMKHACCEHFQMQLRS
Outline: (§1)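 Microsomal P450 (final 5 nM) in 0.1 M potassium phosphate pH 7.6 with MgCl2 at 37 °C. Substrate final 5 µM: ethoxyresorufin for 1A1/1B1, methoxyresorufin for 1A2. […] Ki was taken as the x-intercept of Dixon plots (1/v0 vs [I]). Mean ± SD of three independent experiments. Selectivity ratios are ratios of these Ki.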

[2] = target: T2, Cytochrome P450 1A2 (Homo sapiens, UniProt P05177); assay: Inhibition of human microsomal CYP1A2-dependent methoxyresorufin-O-demethylase activity by spectrofluorimetric analysis in presence of NADPH regenerating solution
T2 sequence (P05177 whole entry): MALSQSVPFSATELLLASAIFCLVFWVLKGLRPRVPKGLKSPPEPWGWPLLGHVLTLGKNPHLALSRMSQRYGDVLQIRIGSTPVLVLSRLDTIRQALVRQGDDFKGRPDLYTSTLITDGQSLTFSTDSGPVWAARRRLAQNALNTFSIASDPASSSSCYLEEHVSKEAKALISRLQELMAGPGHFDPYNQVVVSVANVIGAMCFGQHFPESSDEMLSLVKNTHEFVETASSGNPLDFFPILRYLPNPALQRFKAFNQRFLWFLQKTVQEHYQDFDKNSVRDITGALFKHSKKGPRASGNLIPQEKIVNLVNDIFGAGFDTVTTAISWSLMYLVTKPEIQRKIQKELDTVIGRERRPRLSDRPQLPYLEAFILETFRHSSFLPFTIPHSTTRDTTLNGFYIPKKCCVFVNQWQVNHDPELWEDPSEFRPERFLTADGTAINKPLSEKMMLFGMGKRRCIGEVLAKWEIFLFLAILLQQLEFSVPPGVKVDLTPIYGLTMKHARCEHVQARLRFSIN
Outline: (§2)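 Microsomal P450 (final 5 nM) in 0.1 M potassium phosphate pH 7.6 with MgCl2 at 37 °C. Substrate final 5 µM: ethoxyresorufin for 1A1/1B1, methoxyresorufin for 1A2. Ki was taken as the x-intercept of Dixon plots (1/v0 vs [I]). Mean ± SD of three independent experiments. Selectivity ratios are ratios of these Ki.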

[3] = target: T3, Cytochrome P450 1B1 (Homo sapiens, UniProt Q16678); assay: Inhibition of human microsomal CYP1B1-dependent ethoxyresorufin-O-deethylase activity by spectrofluorimetric analysis in presence of NADPH regenerating solution; outline: as §2
T3 sequence (Q16678 whole entry): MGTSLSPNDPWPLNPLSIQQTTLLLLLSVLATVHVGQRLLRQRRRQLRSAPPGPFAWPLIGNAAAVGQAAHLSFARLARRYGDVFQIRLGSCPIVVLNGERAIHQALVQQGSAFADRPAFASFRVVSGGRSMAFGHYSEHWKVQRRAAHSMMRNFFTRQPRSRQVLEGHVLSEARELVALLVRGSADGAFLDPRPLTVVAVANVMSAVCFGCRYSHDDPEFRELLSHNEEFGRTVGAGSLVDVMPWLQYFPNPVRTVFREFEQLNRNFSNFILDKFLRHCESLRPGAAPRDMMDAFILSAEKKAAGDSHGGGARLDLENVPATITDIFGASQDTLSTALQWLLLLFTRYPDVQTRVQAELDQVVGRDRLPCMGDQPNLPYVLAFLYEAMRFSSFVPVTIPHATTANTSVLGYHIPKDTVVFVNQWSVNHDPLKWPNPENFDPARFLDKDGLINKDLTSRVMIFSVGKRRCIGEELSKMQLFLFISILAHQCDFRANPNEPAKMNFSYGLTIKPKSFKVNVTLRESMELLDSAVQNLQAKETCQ

[4] = species: Homo sapiens; assay: Selectivity ratio of Ki for human microsomal CYP1A1 to Ki for human microsomal CYP1A2; outline: as §1
[5] = species: Homo sapiens; assay: Selectivity ratio of Ki for human microsomal CYP1B1 to Ki for human microsomal CYP1A2; outline: as §1
[6] = target: T2, Cytochrome P450 1A2; assay: (§3) Time-dependent inhibition of human microsomal CYP1A2-dependent methoxyresorufin-O-demethylase activity by spectrofluorimetric analysis in presence of NADPH regenerating solution
Outline: (§4)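 1A2 MROD run with NADPH at 0.0125, 0.025, 0.05 and 0.1 µM inhibitor, product monitored continuously over 6 min. Activity at different times came from first derivatives of product curves, expressed as % of control remaining. KI and limiting kinact were derived from the resulting linear plot.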

[7] = target: T2, Cytochrome P450 1A2; assay: Inhibition of CYP1A2-dependent methoxyresorufin-O-demethylase activity in human HepG2 cells at 10^-5 M preincubated for 24 hrs followed by substrate addition measured at 10, 30, 60 mins by fluorescence assay; assay type: cell-based; details: hepg2, 1 h, 10 µM
Outline: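 HepG2 cells (DMEM, 10% FBS) were plated at 2 × 10^5 per well overnight. They were exposed 24 h to compound (final 10^-4 to 10^-7 M) in DMSO, with βNF 10^-5 M as positive control. Cells were PBS-washed and given medium with 5 × 10^-6 M methoxyresorufin. Resorufin fluorescence (ex 535/em 585 nm) was read at 10, 30 and 60 min. Triplicate, three independent runs, unpaired t test versus DMSO.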

[8] = target: T1, Cytochrome P450 1A1; assay: Inhibition of human microsomal CYP1A1-dependent ethoxyresorufin-O-deethylase activity at 10 nM measured over 6 mins by spectrofluorimetric analysis in absence of NADPH regenerating solution; details: 0.1 h, 0.01 µM
Outline: (§5)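 Microsomal P450 in 0.1 M potassium phosphate pH 7.6 with MgCl2 and 10 nM inhibitor in DMSO, 2 mL final. Preincubated 5 min at 37 °C either with NADPH-regenerating solution, or without it, with NADPH then added at start. Reaction started with ethoxyresorufin (final 5 µM). Resorufin formation followed 6 min at 37 °C.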

[9] = target: T3, Cytochrome P450 1B1; assay: Inhibition of human microsomal CYP1B1-dependent ethoxyresorufin-O-deethylase activity at 10 nM measured over 6 mins by spectrofluorimetric analysis in absence of NADPH regenerating solution; details: 0.1 h, 0.01 µM; outline: as §5
[10] = target: T1, Cytochrome P450 1A1; assay: Inhibition of human microsomal CYP1A1-dependent ethoxyresorufin-O-deethylase activity at 10 nM preincubated for 5 mins followed by NADPH regenerating solution and substrate addition measured over 6 mins by spectrofluorimetric analysis; details: 0.1 h, 0.01 µM; outline: as §5
[11] = target: T3, Cytochrome P450 1B1; assay: Inhibition of human microsomal CYP1B1-dependent ethoxyresorufin-O-deethylase activity at 10 nM preincubated for 5 mins followed by NADPH regenerating solution and substrate addition measured over 6 mins by spectrofluorimetric analysis; details: 0.1 h, 0.01 µM; outline: as §5
[12] = target: T4, CYP1A2 (Homo sapiens, UniProt P05177); assay: as §3; details: human microsomal CYP1A2, probe methoxyresorufin (O-demethylation); outline: as §4
T4 sequence (P05177 whole entry): T2 sequence (P05177 whole entry)

[13] = target: T2, Cytochrome P450 1A2; assay: Inhibition of human microsomal CYP1A2-dependent methoxyresorufin-O-demethylase activity at 10 nM measured over 6 mins by spectrofluorimetric analysis in absence of NADPH regenerating solution; details: 0.1 h, 0.01 µM
[14] = target: T4, CYP1A2; assay: Inhibition of human microsomal CYP1A2-dependent methoxyresorufin-O-demethylase activity at 10 nM preincubated for 5 mins followed by NADPH regenerating solution and substrate addition measured over 6 mins by spectrofluorimetric analysis relative to control; details: human microsomal CYP1A2, probe methoxyresorufin (O-demethylation)

Structure (SMILES) | Ki [1] [µM] | Ki [2] [µM] | Ki [3] [µM] | Ratio Ki [4] | Ratio Ki [5] | TDI [6] | further results
Cc1cc2c(ccc3c(C)cc(=O)oc32)o1 | 37.9 | 1.15 | 7.46 | 33 | 6.5 | Not Active | –
Cc1cc2c(ccc3c(-c4ccccc4)c(C)c(=O)oc32)o1 | 11.6 | 3.7 | 22.6 | 3.1 | 6.1 | Not Active | –
Cc1cc2c(ccc3c(C(F)(F)F)cc(=O)oc32)o1 | 60.7 | 1.35 | 46.8 | 45 | 35 | Not Active | –
O=c1cc(-c2ccccc2)c2ccc3c(c2o1)C=CCO3 | 25.2 | 1.29 | 5.04 | 20 | 3.9 | Not Active | –
Cc1cc(=O)oc2c1ccc1ncccc12 | 101 | 14.2 | 46.6 | 7.1 | 3.3 | Not Active | –
O=c1cc(-c2ccccc2)oc2ccc3ccccc3c12 [BETA-NAPHTHOFLAVONE] | – | – | – | – | – | – | inhibition (INH) [7]: Not Active
Cc1cc2c(ccc3c(-c4ccccc4)cc(=O)oc32)o1 | 12 | 5.02 | 4.62 | 2.4 | 0.9 | Not Active | –
O=c1cc(-c2ccccc2)oc2c3c(ccc12)OCO3 | 1.23 | 0.09 | 0.48 | 14 | 5.3 | – | –
Cc1cc2c(cc(O)c3c(=O)cc(-c4ccccc4)oc32)o1 | 0.47 | 0.044 | 0.1 | 11 | 2.3 | – | inhibition (INH) [8]: Not Active; inhibition (INH) [9]: Not Active; inhibition (INH) [10]: Not Active; inhibition (INH) [11]: Not Active; kinact [12]: 0.00433 s⁻¹; inhibition (INH) [13]: Active; inhibition at 0.1 h, 0.01 µM [14]: > 90%
O=c1cc(-c2ccccc2)oc2c3c(ccc12)OCC=C3 | 0.27 | – | – | – | – | – | –
Cc1c(-c2ccccc2)c2ccc3c(c2oc1=O)C=CCO3 | 18.4 | 1.72 | 21.2 | 11 | 12 | Not Active | –
O=c1cc(-c2ccccc2)oc2c3c(cc(O)c12)OCC=C3 | 0.11 | – | 0.0056 | – | – | – | –
Cc1cc(=O)oc2c3c(ccc12)OCC=C3 | 110 | 1.51 | 12 | 73 | 7.9 | Not Active | –
O=c1cc(-c2ccccc2)oc2c1ccc1ncccc12 | 0.04 | 0.076 | 0.12 | 0.5 | 1.8 | – | –
Cc1nc2c([nH]1)c(=O)n(C)c(=O)n2Cc1ccco1 [FURAFYLLINE] | > 200 | – | > 200 | – | – | – | –
O=c1cc(-c2ccccc2)oc2c1ccc1ccccc12 [ALPHA-NAPHTHOFLAVONE] | 0.045 | – | – | – | – | – | –
O=c1cc(-c2ccccc2)c2ccc3c(c2o1)OCO3 | > 200 | 3.55 | – | – | – | Not Active | –
